Results collected from several papers.
Lines come from different studies, so protocols differ.
Effect on: cell growth or viability

SMILES	cell line	assay	setting	quantity	result
O=C(Nc1ccc(C2CCCCC2)cc1)[C@H]1O[C@H](O[C@@H]2[C@@H](OCc3ccc4ccccc4c3)[C@H](O[C@H]3O[C@H](CNS(=O)(=O)O)[C@@H](OCc4ccc5ccccc5c4)C[C@H]3NS(=O)(=O)O)[C@@H](NS(=O)(=O)O)C[C@H]2NS(=O)(=O)O)[C@H](OCc2ccc3ccccc3c2)[C@@H](NS(=O)(=O)O)[C@@H]1OCc1ccc2ccccc2c1	4T1	CCK-8	120 µM, 48 h	viability	5 to 10%
COC(=O)CNC(=O)C(=O)OC	OCI-Ly1	ATP luminescence	0.5 µM, 5 days	viability	168%
CCCCCCCCCCCCCCCCCCOc1cccc(CC(=O)OCC[N+](CC)(CC)CC)c1	HOP-62	SRB	10 µM	inhibition	30.9%
Cc1n[nH]c2ccc3nc(-c4ccc(C(=O)NCCN(C)C)cc4F)c4c(c3c12)CCCCC4	K562	resazurin	72 h	GI50	2000 nM
CCCCCCCCCCCCCCCCCCOc1cccc(CC(=O)OCCC[N+](C)(C)C)c1	HOP-62	SRB	10 µM	inhibition	15.9%
Cc1n[nH]c2ccc3nc(-c4ccc(C(=O)NCCN5CCCC5)cc4)c4c(c3c12)CCCC4	K562	resazurin	72 h	GI50	2300 nM
O=C(Nc1ccc(Cl)cc1)C1CCCN(C(=O)c2cc(C(F)(F)F)cc(C(F)(F)F)c2)C1 (racemic)	OCI-Ly1	ATP luminescence	0.1 µM, 5 days	viability	191%
CCCCCCCCCCCCCCCCCCOc1ccccc1CC(=O)OCC[N+](C)(C)C	HOP-62	SRB	10 µM	inhibition	95.1%
O=C(CCCCCCSc1ccc2ccccc2c1)NO	OCI-Ly1	ATP luminescence	0.1 µM, 5 days	viability	194%
CCCCCCCCCCCCCCCCCCOc1cccc(CC(=O)OCC[N+](C)(C)C)c1	HOP-62	SRB	10 µM	inhibition	3.94%
O=C(NCCN1CCCC1)c1ccc(-c2nc3ccc4[nH]ncc4c3c3c2CCCC3)c(F)c1	K562	resazurin	72 h	GI50	1700 nM
C[C@H](Nc1ccc2c(c1)OCCn1cc(N3C(=O)OC[C@H]3C(F)F)nc1-2)C(N)=O	ESS-1	ATP luminescence	5 days	EC50	341 nM
O=C(Nc1cccc(Br)c1)c1cccc(S(=O)(=O)N2CCCCCC2)c1	OCI-Ly1	ATP luminescence	1 µM, 5 days	viability	153%
CCCCCCCCCCCCCCCCCCOc1ccccc1CC(=O)OCC[N+](CC)(CC)CC	HOP-92	SRB	10 µM	inhibition	93.2%
NCCNC(=O)c1ccc(-c2nc3ccc4[nH]ncc4c3c3c2CCCC3)cc1	K562	resazurin	72 h	GI50	6100 nM
